A short description of data set [1]: Cmax in castrated pig plasma withdrawn from hepatic vein at 0.8 mg/kg administered as intrajejunal dose 20 mins after ketoconazole administration by UPLC-tandem mass spectrometry. Type of data set: ADME, organism-based, Sus scrofa. More on the design: dose 0.8 mg/kg. Conditions: male. The method in brief: (§1)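 Where ketoconazole was co-dosed, it was given at 10 mg/kg at the same jejunal site 20 min before. Plasma protein-precipitated with acetonitrile and analysed by UPLC-MS/MS (finasteride-d9). AUC0-6h, Cmax and t1/2 (ln2/λz) were derived by non- or compartmental analysis.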

Data set [2] in a line: Volume of distribution at steady state in castrated pig at 0.2 mg/kg, iv by UPLC-tandem mass spectrometry. The format is ADME, organism-based, Sus scrofa. More on the design: dose 0.2 mg/kg, route intravenous. The conditions noted are these: male, in vivo, read-out: Vdss. The method in brief:
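Femoral plasma assayed over 0-6 h by UPLC-MS/MS. CL calculated as dose/AUCVF,0-6h; Vss calculated as MRT × CL, with MRT = AUMC0-6h/AUC0-6h.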

The nature of data set [3]: Terminal half life in castrated pig plasma withdrawn from hepatic vein at 0.8 mg/kg administered as intrajejunal dose 20 mins after ketoconazole administration by UPLC-tandem mass spectrometry. The format is ADME, organism-based, Sus scrofa. More on the design: dose 0.8 mg/kg. Conditions: male, read-out: beta t1/2 (converted). The method in brief: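 Portal, hepatic and femoral vein plasma sampled over 6 h and assayed by UPLC-MS/MS. Tmax read directly from the profiles. Terminal t1/2 calculated as ln2/λz by non- or compartmental analysis; values below LLOQ after Cmax excluded.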

Data set [4] is described as follows: AUC (0 to 6 hrs) in castrated pig bile at 0.8 mg/kg administered as intrajejunal dose 20 mins after ketoconazole administration by UPLC-tandem mass spectrometry. Type of data set: ADME, organism-based, Sus scrofa. More on the design: time < 6 hr, route […], dose 0.8 mg/kg. Conditions: male.
Data set [5] in a line: AUC (0 to 6 hrs) in castrated pig plasma withdrawn from portal vein at 0.8 mg/kg administered as intrajejunal dose 20 mins after ketoconazole administration by UPLC-tandem mass spectrometry. Conditions: male. More on the design: time < 6 hr, dose 0.8 mg/kg. Type of data set: ADME, organism-based, Sus scrofa. The method in brief: as §1
A short description of data set [6]: Drug excretion in castrated pig urine assessed as unchanged drug level at 0.8 mg/kg administered as intrajejunal dose 20 mins after ketoconazole administration measured during 6 hrs sampling by UPLC-tandem mass spectrometry. Conditions: in vivo, other. More on the design: dose 0.8 mg/kg. Type of data set: ADME, organism-based, Sus scrofa.
A short description of data set [7]: Drug excretion in castrated pig urine assessed as fraction of the dose excreted at 0.8 mg/kg administered as intrajejunal dose measured during 6 hrs sampling by UPLC-tandem mass spectrometry. More on the design: dose 0.8 mg/kg. The conditions noted are these: male, read-out: Drug excretion. Type of data set: ADME, organism-based, Sus scrofa.
Data set [8] in a line: Biliary excretion in castrated pig assessed as fraction of the dose excreted at 0.8 mg/kg administered as intrajejunal dose measured during 6 hrs sampling by UPLC-tandem mass spectrometry. Type of data set: ADME, organism-based, Sus scrofa. More on the design: dose 0.8 mg/kg. Conditions: male, bile, read-out: Drug excretion.
The nature of data set [9]: AUC (0 to 6 hrs) in castrated pig plasma withdrawn from portal vein at 0.2 mg/kg, iv by UPLC-tandem mass spectrometry. Type of data set: ADME, organism-based, Sus scrofa. More on the design: time < 6 hr, dose 0.2 mg/kg, route intravenous. Conditions: male. The method in brief:
as §1

Data set [10] is described as follows: Ratio of AUC in bile to plasma withdrawn from hepatic vein in castrated pig at 0.8 mg/kg administered as intrajejunal dose by UPLC-tandem mass spectrometry. Conditions: male, read-out: Ratio AUC. More on the design: dose 0.8 mg/kg. The format is ADME, organism-based, Sus scrofa. The method in brief: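 Bile collected 0-6 h and weighed; portal and hepatic vein plasma sampled. UPLC-MS/MS quantification against finasteride-d9 in SRM mode. Bile/plasma AUC ratio calculated per vein.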

A further data set relates to Sus scrofa. The experiment in a line: Hepatic clearance in castrated pig at 0.8 mg/kg administered as intrajejunal dose 20 mins after ketoconazole administration by UPLC-tandem mass spectrometry. Conditions: in vivo, other. Type of data set: ADME, organism-based, Liver. More on the design: dose 0.8 mg/kg. The method in brief:
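Portal and hepatic vein plasma measured 0-6 h by UPLC-MS/MS. Extraction ratio derived from portal versus hepatic concentrations or AUCs; CLH then obtained as EH × liver blood flow 52 ml/min/kg × measured blood/plasma ratio.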

This is an account of results in ChEMBL document CHEMBL3525971 (Drug Metab Dispos, 2011).

The term Cmax denotes the peak of the concentration-time curve. Broadly, the AUC(0-t) is exposure summed from dosing to a finite time, without extrapolation to infinity. A lower AUC(0-t) goes with less exposure. In the case of `CC(C)(C)NC(=O)[C@H]1CC[C@H]2[C@@H]3CC[C@H]4NC(=O)C=C[C@]4(C)[C@H]3CC[C@]12C` [FINASTERIDE], the Cmax in [1] came to 1400 nM. The Vd in data set [2] stood at 0.99 L/kg. In data set [3], the half-life was 3.6 h. The AUC(0-t) at 6 h turned out to be 4.2 µM·h in [4], 6.3 µM·h in data set [5] and 1.2 µM·h in data set [9]. Further, in data set [6], the Ae worked out at 0.04 µmol. The values for the dose excreted at 6 h in data set [7] and in [8] were 0.02% and 0.09%, respectively. In addition, the Kp in [10] is 14. This molecule had a CLH in the data set with Sus scrofa of 18 mL/min/kg.
